System: MS2 coat protein
Test: apparent Kd, MS2 coat protein; higher = weaker binding; RNA-MaP array; FMN 200 µM where present
In short: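 The apparent Kd is reported as the median of filtered per-cluster binding-curve fits. To get these curves, designs transcribed by stalled E. coli RNA polymerase on Illumina sequencing-chip clusters were titrated with SNAP-549-labelled MS2 coat protein from 0.7 or 1.5 nM, doubling to 3 µM. Titrations were run without and then with constant ligand in 100 mM Tris-HCl pH 7.5, 80 mM KCl, 4 mM MgCl2, BSA, DTT, yeast tRNA and Tween-20, and green signal was normalised to red-channel RNA signal and control-cluster median Fmax.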

[1] = designed as: ON switch for flavin mononucleotide, no ligand
[2] = ligand present: flavin mononucleotide, designed as: ON switch for flavin mononucleotide
[3] = designed as: OFF switch for flavin mononucleotide, no ligand
[4] = ligand present: flavin mononucleotide, designed as: OFF switch for flavin mononucleotide

Sequence	apparent Kd [1]	apparent Kd [2]	apparent Kd [3]	apparent Kd [4]
GCACAUGAGGAUCACCCAUGUCGGGAGGAUAUCUAGGCUGGGCGAUGCUAGGGCGGCCUCUGCUUAGAGAAGGCCCAUAAAAUC	197 nM	33.4 nM	–	–
GCACAUGAUACAGGAUAUGUUUUUUAAUUUAUUAUGAGUUAUAUAUUAUUUACAGAAGGGUAUACAUGAGGAUCACCCAUGUGC	–	–	40.9 nM	31.4 nM
GCACCUGCGUAGAAGGUACUAUAUAAUGCAGUGUAAGGAUAUACAUACAUGAGGAUCACCCAUGUAAAUGGAAUUUGCAGGUGC	12.2 nM	10.3 nM	–	–
GCACUGGAUGUAGGAUAUCAGGACGAUAAGUCCUGAGAAGGACAUGAGGAUCACCCAUGUGAUAAAACCAGUGCAAAUAAUAUA	–	–	18.5 nM	109 nM
GCACUGGCAGGAUAUACAUGAGGAUCACCCAUGUGAUCCCUUAAGUACAAAAGUACAAGUAGAAGGGCCUGUGC	–	–	771 nM	188 nM
GCACUUACGUUAGGAUAUGGAUCGGAAAACGAUCCAGAAGGAAUAUGGGAACAUGAGGAUCACCCAUGUUCCUCAGACAAGUGC	67.7 nM	35.1 nM	–	–
GCAGCACAGAUUUACAUGAGGAUCACCCAUGUCUAUUGAGAUGAGGAUAUGCAUCGAAUGAAGUUGCAGAAGGCAUUGUGCUGC	7.51 nM	6 nM	–	–
GCAGCACAUGAGGAUCACCCAUGUCUUCGGAGUCGAGGAUAUGGUCACUGUAAACAGUGGCCAGAAGGCGAGUUGC	31.7 nM	27.2 nM	–	–
GCAGCACUGUAGAACAUGAGGAUCACCCAUGUCGAUUGUUAUGAGGAUAUGCAUCGUAUGAAGAUGCAGAAGGCAUUGUGCUGC	5.59 nM	5.16 nM	–	–
GCAGCAUCUGCAGGAUAUCAGCACGUGUAGUGCUGAGAAGGGCACAUGAGGAUCACCCAUGUGAUCAAUUAAUAUAGAUGCUGC	–	–	5.78 nM	15.8 nM
GCAGCGUAUGUAGGAUAUCGGUCAGUUUCUGAUCGAGAAGGACAUGAGGAUCACCCAUGUAAAUUACCGACAUUGUCGGGCUGC	–	–	6.5 nM	8.25 nM
GCAGGUCGAGGAUAUACAUGAGGAUCACCCAUGUGAUUAGCAGUCCUCGGACUGCAAUGUAGAAGGUGACCUGC	–	–	148 nM	501 nM
GCAUCACAUGAGGAUCACCCAUGUCUUCGGAGUGGAGGAUAUGGUCACUGUAAACAGUGGCCAGAAGGCCGGAUGC	82.6 nM	94.5 nM	–	–
GCAUGCAAGUAGAAGGACGGAUAUUUUGAAAACGUAGGAUAUACAGAAUCAUAUCCACAAGGUAACAUGAGGAUCACCCAUGUA	–	–	10.5 nM	9.58 nM
GCAUGCAUAGCGAUAUGAUCGAGAGAUCAUGUCGCUAAAUUUAGAAGGACAUGAGGAUCACCCAUGUAGGAUAUGGGAGCAUGU	92.1 nM	15.4 nM	–	–
GCAUGCGUUCGAGGAUAUCGGUGAGCAACGGAACGAGAAGGCGAUCGAAUGUCACAUAUUAUGUACAUGAGGAUCACCCAUGUA	104 nM	43.4 nM	–	–
GCAUGCUAUGUCAGGAUAUACCUCUGGAUACAUAGGUAGAAGGGACAUGAGGAUCACCCAUGUCCUCAUCAUGC	–	–	12.4 nM	23.8 nM
GCAUGUCUUAAGGAUAUGCUUUGGCGUGAGCCGGCAGAAGGUAAGACAUGAGGAUCACCCAUGUUUUCCUAAAA	–	–	20.5 nM	140 nM
GCAUUGAUAACAGGAUAUAUGAGUCCUACAUGAGGAUCACCCAUGUAGGUGAUCAGCCGUGAUUAGUAGAAGGGUUAUCAAUGC	13 nM	5.99 nM	–	–
GCAUUGAUAACAGGAUAUAUGUUUCCUACAUGAGGAUCACCCAUGUAGGUGAUCAGCCGAGAAAAGUAGAAGGGUUAUCAAUGC	16.7 nM	15.4 nM	–	–
GCCAACGCAUGAGGAUAUGCUCCCGUUUCGGGAGCAGAAGGCAUGUCAUAAGACAUGAGGAUCACCCAUGUAGUUAAGAUGGCA	474 nM	20.1 nM	–	–
GCCAAGGUACAGAAGGGACUACAUGAGGAUCACCCAUGUGUUUCUGCACGUAAAUGAUACAGUGGUCAGGAUAUGUGCUCCAAA	–	–	9.49 nM	25.8 nM
GCCACGGGAGGAUAUCGCGGAGGCUACAUGAGGAUCACCCAUGUCUGGUCUUCGUGCUCCCGAGAAGGCCCGUCAG	–	–	14 nM	32.9 nM
GCCAGGAUGUAAGGAUAUGCUGAGGAAUACUCAGCAGAAGGUACAUGAGGAUCACCCAUGUAAUCCAAUAAUAAAUAACCUGGC	–	–	11.3 nM	23.4 nM
GCCAUCACAUGAGGAUAUGCUCGGGUUUCCCGAGCAGAAGGCAUGUCAUAGGACAUGAGGAUCACCCAUGUAGUUAAGAUGGCA	507 nM	17.1 nM	–	–
GCCAUCGCAUGAGGAUAUGCUCCCGUUUCGGGAGCAGAAGGCAUGUAAUAAGACAUGAGGAUCACCCAUGUAGUUAAGAUGGCA	7.36 nM	5.32 nM	–	–
GCCAUCGCAUGAGGAUAUGCUCCGGUUUCCGGAGCAGAAGGCAUGUCAUAAAACAUGAGGAUCACCCAUGUAGUUAAGAUGGCA	8.86 nM	5.18 nM	–	–
